Assay results from ChEMBL document CHEMBL2321795, “Solubility-driven optimization of (pyridin-3-yl) benzoxazinyl-oxazolidinones leading to a promising antibacterial agent” (J Med Chem, 2013).
Values after ≈ are worked out from the molar mass of the structure shown.

Assays:
[1] = system: Staphylococcus aureus; assay: Antibacterial activity against methicillin-resistant Staphylococcus aureus after 16 hrs by NCCLS agar dilution method; type: functional
Procedure, shortened: (§1)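 Agar dilution MIC. Stocks were 320 μg/mL in 50% aqueous DMSO, 2-fold serially diluted in sterile water, then diluted 10-fold into Mueller–Hinton agar to give 16–0.03125 μg/mL final. Organisms were grown in MH broth at 35 °C for 8 h and adjusted to 0.5 McFarland. They were spotted onto drug-containing plates with a multipoint inoculator and incubated at 35 °C for 16 h. Linezolid was the positive control.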

[2] = system: Staphylococcus epidermidis; assay: Antibacterial activity against methicillin-sensitive Staphylococcus epidermidis after 16 hrs by NCCLS agar dilution method; type: functional; procedure, shortened: as §1
[3] = system: Enterococcus faecalis; assay: Antibacterial activity against Enterococcus faecalis after 16 hrs by NCCLS agar dilution method; type: functional
Procedure, shortened: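 Agar dilution MIC per NCCLS, 6 E. faecalis strains. Stock was 320 μg/mL in 50% water/DMSO, serially 2-fold diluted in sterile water, then 10-fold into Mueller–Hinton agar to give 16–0.03125 μg/mL final. Inocula came from MH broth cultures grown 8 h at 35 °C, adjusted to 0.5 McFarland and spotted by multipoint inoculator. Plates were read after 16 h at 35 °C.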

[4] = system: Staphylococcus epidermidis; assay: Antibacterial activity against linezolid-resistant Staphylococcus epidermidis after 16 hrs by NCCLS agar dilution method; type: functional; procedure, shortened: as §1
[5] = system: Staphylococcus aureus; assay: Antibacterial activity against methicillin-sensitive Staphylococcus aureus after 16 hrs by NCCLS agar dilution method; type: functional; procedure, shortened: as §1
[6] = system: Enterococcus faecalis; assay: Antibacterial activity against linezolid-resistant Enterococcus faecalis after 16 hrs by NCCLS agar dilution method; type: functional; procedure, shortened: as §1
[7] = system: Staphylococcus aureus; assay: Antibacterial activity against Staphylococcus aureus ATCC 29213 after 16 hrs by NCCLS agar dilution method; type: functional; conditions: ATCC 29213, 16 h; procedure, shortened: as §1
[8] = system: Staphylococcus epidermidis; assay: Antibacterial activity against methicillin-resistant Staphylococcus epidermidis after 16 hrs by NCCLS agar dilution method; type: functional; procedure, shortened: as §1
[9] = system: Streptococcus pneumoniae; assay: Antibacterial activity against penicillin-resistant Streptococcus pneumoniae after 16 hrs by NCCLS agar dilution method; type: functional; procedure, shortened: as §1
[10] = system: Enterococcus faecium; assay: Antibacterial activity against linezolid-resistant Enterococcus faecium after 16 hrs by NCCLS agar dilution method; type: functional; procedure, shortened: as §1
[11] = system: Staphylococcus aureus; assay: Antibacterial activity against linezolid-resistant Staphylococcus aureus after 16 hrs by NCCLS agar dilution method; type: functional; procedure, shortened: as §1
[12] = Oral bioavailability in Sprague-Dawley rat at 15 mg/kg; type: ADME, organism-based; conditions: in vivo
Procedure, shortened: (§2)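 Rats were dosed orally or by intravenous injection. For prodrugs, all parameters were based on the active parent antibacterial detected in plasma, and each prodrug dose was also given as an equivalent parent dose. Parameters were Cmax, Tmax, elimination T1/2, AUC from the concentration–time curve, clearance and oral bioavailability F.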

[13] = AUC in Sprague-Dawley rat at 15 mg/kg, po by LC-MS analysis; type: ADME, organism-based; parameters: dose 15 mg/kg, route oral; conditions: plasma
Procedure, shortened: (§3)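 Rats dosed orally or by intravenous injection. AUC is the area under the plasma concentration–time curve. For the prodrug entries, all PK values were based on the amount of the active parent antibacterial detected, not the administered prodrug.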

[14] = Elimination half life in Sprague-Dawley rat at 15 mg/kg, po by LC-MS analysis; type: ADME, organism-based; parameters: dose 15 mg/kg, route oral; conditions: in vivo, read-out: beta t1/2 (converted); procedure, shortened: as §2
[15] = Elimination half life in Sprague-Dawley rat at 10 mg/kg, iv by LC-MS analysis; type: ADME, organism-based; parameters: dose 10 mg/kg, route intravenous; conditions: in vivo, read-out: beta t1/2 (converted); procedure, shortened: as §2
[16] = Tmax in Sprague-Dawley rat at 15 mg/kg, po by LC-MS analysis; type: ADME, organism-based; parameters: dose 15 mg/kg, route oral; conditions: in vivo; procedure, shortened: as §2
[17] = AUC in Sprague-Dawley rat at 10 mg/kg, iv by LC-MS analysis; type: ADME, organism-based; parameters: dose 10 mg/kg, route intravenous; conditions: plasma; procedure, shortened: as §3
[18] = Cmax in Sprague-Dawley rat at 15 mg/kg, po by LC-MS analysis; type: ADME, organism-based; parameters: dose 15 mg/kg, route oral; conditions: in vivo; procedure, shortened: as §2
[19] = Clearance in Sprague-Dawley rat at 10 mg/kg, iv by LC-MS analysis; type: ADME, organism-based; parameters: dose 10 mg/kg, route intravenous; conditions: in vivo; procedure, shortened: as §2
[20] = Aqueous solubility of the compound; conditions: aqueous (not further specified)
[21] = molecular target: Voltage-gated inwardly rectifying potassium channel KCNH2 (Homo sapiens, UniProt Q12809)
Sequence of Voltage-gated inwardly rectifying potassium channel KCNH2 (Q12809 whole entry): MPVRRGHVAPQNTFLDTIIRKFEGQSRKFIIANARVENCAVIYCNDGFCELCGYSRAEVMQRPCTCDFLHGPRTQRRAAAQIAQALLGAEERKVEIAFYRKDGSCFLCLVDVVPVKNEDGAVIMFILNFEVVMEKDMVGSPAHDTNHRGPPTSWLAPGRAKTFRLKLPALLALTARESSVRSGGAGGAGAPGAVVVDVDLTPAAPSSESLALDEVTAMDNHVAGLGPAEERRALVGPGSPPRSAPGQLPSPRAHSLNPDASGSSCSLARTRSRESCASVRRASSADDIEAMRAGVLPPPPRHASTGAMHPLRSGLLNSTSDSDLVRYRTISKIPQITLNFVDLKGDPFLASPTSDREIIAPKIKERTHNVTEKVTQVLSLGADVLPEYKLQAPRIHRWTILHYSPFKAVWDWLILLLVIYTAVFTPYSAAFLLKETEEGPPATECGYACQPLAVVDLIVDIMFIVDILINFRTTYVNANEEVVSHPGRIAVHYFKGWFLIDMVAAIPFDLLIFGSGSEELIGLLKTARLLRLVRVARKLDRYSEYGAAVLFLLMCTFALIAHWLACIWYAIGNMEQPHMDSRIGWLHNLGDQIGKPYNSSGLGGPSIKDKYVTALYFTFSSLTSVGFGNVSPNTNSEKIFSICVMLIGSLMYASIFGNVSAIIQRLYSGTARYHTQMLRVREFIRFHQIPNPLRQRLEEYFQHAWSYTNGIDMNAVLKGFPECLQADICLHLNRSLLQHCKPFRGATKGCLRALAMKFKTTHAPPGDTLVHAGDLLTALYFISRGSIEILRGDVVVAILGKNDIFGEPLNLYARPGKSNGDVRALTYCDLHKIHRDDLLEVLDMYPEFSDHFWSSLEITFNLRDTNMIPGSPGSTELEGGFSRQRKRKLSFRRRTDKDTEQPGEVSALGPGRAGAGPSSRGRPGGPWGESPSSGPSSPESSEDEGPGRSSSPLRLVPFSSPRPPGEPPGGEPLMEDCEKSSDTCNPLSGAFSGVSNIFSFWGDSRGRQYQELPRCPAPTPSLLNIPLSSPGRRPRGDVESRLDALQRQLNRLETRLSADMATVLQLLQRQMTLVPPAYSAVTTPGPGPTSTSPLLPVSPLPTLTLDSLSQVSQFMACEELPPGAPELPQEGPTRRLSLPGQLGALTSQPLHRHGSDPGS

SMILES	MIC [1]	MIC [2]	MIC [3]	MIC [4]	MIC [5]	MIC [6]	MIC [7]	MIC [8]	MIC [9]	MIC [10]	MIC [11]	further results
O=C1O[C@@H](CO)[C@@H]2COc3cc(-c4ccc(C(O)CO)nc4)ccc3N12 (some centres not stated)	0.5 µg/mL (≈ 1.4 µM)	0.5 µg/mL (≈ 1.4 µM)	1 µg/mL (≈ 2.79 µM)	8 µg/mL (≈ 22.3 µM)	0.5 µg/mL (≈ 1.4 µM)	4 µg/mL (≈ 11.2 µM)	0.5 µg/mL (≈ 1.4 µM)	0.5 µg/mL (≈ 1.4 µM)	0.5 µg/mL (≈ 1.4 µM)	4 µg/mL (≈ 11.2 µM)	16 µg/mL (≈ 44.6 µM)	
N=C(N)NCCC[C@H](N)C(=O)O.N=C(N)NCCC[C@H](N)C(=O)O.O=C1OC(COP(=O)(O)O)CN1c1ccc(-c2ccc3c(c2)OC[C@H]2[C@H](CO)OC(=O)N32)cn1 (some centres not stated)												bioavailability [12]: 32.6%; AUC [13]: 914 ng·h/mL; half-life [14]: 87 min; half-life [15]: 15.6 min; Tmax [16]: 15 min; AUC [17]: 1800 ng·h/mL; Cmax [18]: 416 ng/mL; clearance [19]: 46.3 mL/min/kg
O=C1OC(COP(=O)([O-])[O-])CN1c1ccc(-c2ccc3c(c2)OC[C@H]2[C@H](CO)OC(=O)N32)cn1.[Na+].[Na+] (some centres not stated)												bioavailability [12]: 19.7%; AUC [13]: 1230 ng·h/mL; half-life [14]: 96.6 min; half-life [15]: 60 min; Tmax [16]: 15 min; AUC [17]: 4000 ng·h/mL; Cmax [18]: 650 ng/mL; solubility [20]: 534 mg/mL; clearance [19]: 33.8 mL/min/kg
O=C1OCCN1c1ccc(-c2ccc3c(c2)OC[C@H]2[C@H](CO)OC(=O)N32)cn1	0.5 µg/mL (≈ 1.3 µM)	0.5 µg/mL (≈ 1.3 µM)	1 µg/mL (≈ 2.61 µM)	2 µg/mL (≈ 5.22 µM)	0.5 µg/mL (≈ 1.3 µM)	4 µg/mL (≈ 10.4 µM)	0.5 µg/mL (≈ 1.3 µM)	0.5 µg/mL (≈ 1.3 µM)	0.5 µg/mL (≈ 1.3 µM)	4 µg/mL (≈ 10.4 µM)	16 µg/mL (≈ 41.7 µM)	
CC(=O)NC[C@@H]1OC(=O)N2c3ccc(-c4ccc(C#N)nc4)cc3OC[C@@H]12												IC50 [21]: 2780 nM
CN1CC(c2ccc(-c3ccc4c(c3)OC[C@H]3[C@H](CO)OC(=O)N43)cn2)OC1=O (some centres not stated)	0.5 µg/mL (≈ 1.26 µM)	0.25 µg/mL (≈ 0.629 µM)	1 µg/mL (≈ 2.52 µM)		0.5 µg/mL (≈ 1.26 µM)			0.5 µg/mL (≈ 1.26 µM)	1 µg/mL (≈ 2.52 µM)			
CCN1CCN(c2ccc(-c3ccc4c(c3)OC[C@H]3[C@H](CO)OC(=O)N43)cn2)CC1	4 µg/mL (≈ 9.74 µM)	2 µg/mL (≈ 4.87 µM)	4 µg/mL (≈ 9.74 µM)		4 µg/mL (≈ 9.74 µM)			4 µg/mL (≈ 9.74 µM)	8 µg/mL (≈ 19.5 µM)			
Cn1nnc(-c2ccc(-c3ccc(N4C[C@H](CO)OC4=O)cc3F)cn2)n1 [TEDIZOLID]				2 µg/mL (≈ 5.4 µM)		2 µg/mL (≈ 5.4 µM)	0.25 µg/mL (≈ 0.675 µM)			2 µg/mL (≈ 5.4 µM)	8 µg/mL (≈ 21.6 µM)	
CC(C)N1CCN(c2ccc(-c3ccc4c(c3)OC[C@H]3[C@H](CO)OC(=O)N43)cn2)C1=O	2 µg/mL (≈ 4.71 µM)	2 µg/mL (≈ 4.71 µM)	8 µg/mL (≈ 18.8 µM)		4 µg/mL (≈ 9.42 µM)			4 µg/mL (≈ 9.42 µM)	4 µg/mL (≈ 9.42 µM)			
Cc1cc(N2CCOC2=O)ncc1-c1ccc2c(c1)OC[C@H]1[C@H](CO)OC(=O)N21	0.5 µg/mL (≈ 1.26 µM)	0.5 µg/mL (≈ 1.26 µM)	4 µg/mL (≈ 10.1 µM)		0.5 µg/mL (≈ 1.26 µM)			1 µg/mL (≈ 2.52 µM)	2 µg/mL (≈ 5.03 µM)			
O=C1O[C@@H](CO)[C@@H]2COc3cc(-c4ccc(Cn5cncn5)nc4)ccc3N12	0.5 µg/mL (≈ 1.32 µM)	0.5 µg/mL (≈ 1.32 µM)	1 µg/mL (≈ 2.64 µM)	8 µg/mL (≈ 21.1 µM)	0.5 µg/mL (≈ 1.32 µM)	8 µg/mL (≈ 21.1 µM)	1 µg/mL (≈ 2.64 µM)	0.5 µg/mL (≈ 1.32 µM)	0.5 µg/mL (≈ 1.32 µM)	8 µg/mL (≈ 21.1 µM)	16 µg/mL (≈ 42.2 µM)	
CN1CCC[C@H]2CN(c3ccc(-c4ccc5c(c4)OC[C@H]4[C@H](CO)OC(=O)N54)cn3)C[C@H]21	8 µg/mL (≈ 18.3 µM)	4 µg/mL (≈ 9.16 µM)	> 32 µg/mL		8 µg/mL (≈ 18.3 µM)			8 µg/mL (≈ 18.3 µM)	> 32 µg/mL			
Cn1nnc(-c2ccc(-c3ccc4c(c3)OC[C@H]3[C@H](CO)OC(=O)N43)cn2)n1	1 µg/mL (≈ 2.63 µM)	1 µg/mL (≈ 2.63 µM)	4 µg/mL (≈ 10.5 µM)		1 µg/mL (≈ 2.63 µM)			1 µg/mL (≈ 2.63 µM)	1 µg/mL (≈ 2.63 µM)			
